Results reported in ChEMBL document CHEMBL1145326, “Antimycobacterial agents. Novel diarylpyrrole derivatives of BM212 endowed with high activity toward Mycobacterium tuberculosis and low cytotoxicity” (2006).
Values after ≈ are worked out from the molar mass of the structure shown.

Assays:
[1] = test system: Mycobacterium tuberculosis; experiment: Antibacterial activity against Mycobacterium tuberculosis 103471; assay type: functional
How it was run: (§1)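 MIC by serial 2-fold tube dilution. Compound DMSO stocks were filter-sterilised (0.2 µm) and diluted in water. Tubes were inoculated with 10⁵–10⁶ CFU/mL of each mycobacterium and incubated at 37 °C for 3–21 days. Each run included a drug-free control tube. Values are in µg/mL.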

Vero [2] = experiment: Cytotoxicity against Vero cell line; assay type: functional, Chlorocebus sabaeus
How it was run: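 Vero cells were cultured for 24 h, then the medium was replaced with medium holding decreasing compound concentrations. After 5 days the cells were trypsinised and counted in a Neubauer chamber, in triplicate. MNTD₅₀ (µg/mL) is the concentration that decreased cell multiplication by less than 50% of control.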

Vero [3] = experiment: Protection index, cytotoxicity against Vero cell line/antibacterial activity against Mycobacterium tuberculosis 103471; assay type: functional
How it was run: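 Protection index is the ratio of Vero-cell MNTD₅₀ (cell counts after 5-day exposure) to the MIC against M. tuberculosis CIP 103471. The MIC came from 2-fold tube dilution, inoculum 10⁵–10⁶ CFU/mL, 37 °C.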

Mycobacterium avium = experiment: Antibacterial activity against Mycobacterium avium; assay type: functional; how it was run: as §1
Mycobacterium marinum = experiment: Antibacterial activity against Mycobacterium marinum; assay type: functional; how it was run: as §1
[4] = test system: Mycolicibacterium smegmatis; experiment: Antibacterial activity against Mycobacterium smegmatis; assay type: functional; how it was run: as §1

| Compound | MIC [1] | Maximal non-toxic dose 50 (Vero [2]) | PI (Vero [3]) | MIC (Mycobacterium avium) | MIC (Mycobacterium marinum) | MIC [4] |
| --- | --- | --- | --- | --- | --- | --- |
| Cc1ccc(-c2cc(CN3CCN(C)CC3)c(C)n2-c2ccc(F)cc2)cc1 | 4 µg/mL (≈ 10.6 µM) | 8 µg/mL | 2 | 4 µg/mL (≈ 10.6 µM) | > 16 µg/mL | 8 µg/mL (≈ 21.2 µM) |
| NNC(=O)c1ccncc1 [ISONIAZID] | 0.25 µg/mL (≈ 1.82 µM) | 32 µg/mL | 128 | 32 µg/mL (≈ 233 µM) | 16 µg/mL (≈ 117 µM) | 64 µg/mL (≈ 467 µM) |
| Cc1c(CN2CCSCC2)cc(-c2ccccc2Cl)n1-c1ccc(F)cc1 | 4 µg/mL (≈ 9.98 µM) | 4 µg/mL | 1 | 16 µg/mL (≈ 39.9 µM) | > 16 µg/mL | > 16 µg/mL |
| Cc1c(CN2CCSCC2)cc(-c2ccc(F)cc2)n1-c1ccc(F)cc1F | 2 µg/mL (≈ 4.97 µM) | 16 µg/mL | 8 | 16 µg/mL (≈ 39.8 µM) | 16 µg/mL (≈ 39.8 µM) | > 16 µg/mL |
| Cc1c(CN2CCSCC2)cc(-c2ccc(F)cc2F)n1-c1ccc(F)cc1 | 0.5 µg/mL (≈ 1.24 µM) | 16 µg/mL | 32 | 16 µg/mL (≈ 39.8 µM) | 16 µg/mL (≈ 39.8 µM) | > 16 µg/mL |
| Cc1c(CN2CCN(C)CC2)cc(-c2ccccc2F)n1-c1ccc(F)cc1 | > 16 µg/mL | 4 µg/mL |  | > 16 µg/mL | > 16 µg/mL | > 16 µg/mL |
| Cc1c(CN2CCN(C)CC2)cc(-c2ccc(Cl)cc2)n1-c1ccc(Cl)cc1 | 0.7 µg/mL (≈ 1.69 µM) | 4 µg/mL | 5.6 | 0.4 µg/mL (≈ 0.965 µM) | 100 µg/mL (≈ 241 µM) | 25 µg/mL (≈ 60.3 µM) |
| Cc1cccc(-c2cc(CN3CCSCC3)c(C)n2-c2ccc(F)cc2)c1 | 2 µg/mL (≈ 5.26 µM) | 4 µg/mL | 2 | 8 µg/mL (≈ 21 µM) | > 16 µg/mL | > 16 µg/mL |
| Cc1cccc(-n2c(-c3ccc(F)cc3)cc(CN3CCSCC3)c2C)c1 | 4 µg/mL (≈ 10.5 µM) | 8 µg/mL | 2 | 16 µg/mL (≈ 42 µM) | > 16 µg/mL | > 16 µg/mL |
| Cc1c(CN2CCSCC2)cc(-c2ccc(F)cc2)n1-c1ccccc1Cl | 2 µg/mL (≈ 4.99 µM) | 8 µg/mL | 4 | > 16 µg/mL | > 16 µg/mL | > 16 µg/mL |
| Cc1c(CN2CCN(C)CC2)cc(-c2ccc(F)cc2)n1-c1ccccc1F | 8 µg/mL (≈ 21 µM) | 8 µg/mL | 1 | 16 µg/mL (≈ 41.9 µM) | > 16 µg/mL | 0.3 µg/mL (≈ 0.786 µM) |
| Cc1c(CN2CCSCC2)cc(-c2ccccc2F)n1-c1ccc(F)cc1 | 0.5 µg/mL (≈ 1.3 µM) | 16 µg/mL | 32 | 16 µg/mL (≈ 41.6 µM) | > 16 µg/mL | > 16 µg/mL |
| Cc1c(CN2CCN(C)CC2)cc(-c2ccc(F)cc2)n1-c1ccc(Cl)cc1Cl | 4 µg/mL (≈ 9.25 µM) | 2 µg/mL | 0.5 | 4 µg/mL (≈ 9.25 µM) | 8 µg/mL (≈ 18.5 µM) | > 16 µg/mL |
| Cc1c(CN2CCN(C)CC2)cc(-c2ccc(Cl)cc2Cl)n1-c1ccc(F)cc1 | 8 µg/mL (≈ 18.5 µM) | 16 µg/mL | 2 | 2 µg/mL (≈ 4.63 µM) | > 16 µg/mL | > 16 µg/mL |
| Cc1cccc(-c2cc(CN3CCN(C)CC3)c(C)n2-c2ccc(F)cc2)c1 | 16 µg/mL (≈ 42.4 µM) | 8 µg/mL | 0.5 | 16 µg/mL (≈ 42.4 µM) | > 16 µg/mL | > 16 µg/mL |
| Cc1cccc(-n2c(-c3ccc(F)cc3)cc(CN3CCN(C)CC3)c2C)c1 | 16 µg/mL (≈ 42.4 µM) | 16 µg/mL | 1 | > 16 µg/mL | > 16 µg/mL | > 16 µg/mL |
| Cc1c(CN2CCSCC2)cc(-c2ccc(Cl)cc2Cl)n1-c1ccc(F)cc1 | 2 µg/mL (≈ 4.59 µM) | 64 µg/mL | 32 | 4 µg/mL (≈ 9.19 µM) | > 16 µg/mL | > 16 µg/mL |
| Cc1ccccc1-n1c(-c2ccc(F)cc2)cc(CN2CCSCC2)c1C | 8 µg/mL (≈ 21 µM) | 16 µg/mL | 2 | 16 µg/mL (≈ 42 µM) | > 16 µg/mL | > 16 µg/mL |
| Cc1ccccc1-c1cc(CN2CCN(C)CC2)c(C)n1-c1ccc(F)cc1 | > 16 µg/mL | 2 µg/mL |  | > 16 µg/mL | > 16 µg/mL | > 16 µg/mL |
| CN[C@@H]1[C@H](O[C@H]2[C@H](O[C@H]3[C@H](O)[C@@H](O)[C@H](N=C(N)N)[C@@H](O)[C@@H]3N=C(N)N)O[C@@H](C)[C@]2(O)C=O)O[C@@H](CO)[C@H](O)[C@H]1O (stereo in doubt) [STREPTOMYCIN] | 0.5 µg/mL (≈ 0.86 µM) | >64 µg/mL | >128 | 8 µg/mL (≈ 13.8 µM) | 32 µg/mL (≈ 55 µM) | 8 µg/mL (≈ 13.8 µM) |
| Cc1ccccc1-n1c(-c2ccc(F)cc2)cc(CN2CCN(C)CC2)c1C | > 16 µg/mL | 2 µg/mL |  | > 16 µg/mL | > 16 µg/mL | > 16 µg/mL |
| Cc1c(CN2CCN(C)CC2)cc(-c2ccc(F)cc2)n1-c1ccc(F)cc1F | 16 µg/mL (≈ 40.1 µM) | 16 µg/mL | 1 | 16 µg/mL (≈ 40.1 µM) | 16 µg/mL (≈ 40.1 µM) | > 16 µg/mL |
| Cc1c(CN2CCN(C)CC2)cc(-c2ccccc2Cl)n1-c1ccc(F)cc1 | 8 µg/mL (≈ 20.1 µM) | 2 µg/mL | 0.25 | 16 µg/mL (≈ 40.2 µM) | > 16 µg/mL | > 16 µg/mL |
| Cc1c(CN2CCN(C)CC2)cc(-c2ccc(F)cc2F)n1-c1ccc(F)cc1 | 4 µg/mL (≈ 10 µM) | 8 µg/mL | 2 | 16 µg/mL (≈ 40.1 µM) | > 16 µg/mL | > 16 µg/mL |
| Cc1c(CN2CCSCC2)cc(-c2ccc(F)cc2)n1-c1ccc(Cl)cc1Cl | 1 µg/mL (≈ 2.3 µM) | 4 µg/mL | 4 | 2 µg/mL (≈ 4.59 µM) | 8 µg/mL (≈ 18.4 µM) | 16 µg/mL (≈ 36.7 µM) |
| Cc1ccc(-n2c(-c3ccc(F)cc3)cc(CN3CCSCC3)c2C)cc1 | 1 µg/mL (≈ 2.63 µM) | 32 µg/mL | 32 | 8 µg/mL (≈ 21 µM) | 8 µg/mL (≈ 21 µM) | 16 µg/mL (≈ 42 µM) |
| Cc1ccccc1-c1cc(CN2CCSCC2)c(C)n1-c1ccc(F)cc1 | 4 µg/mL (≈ 10.5 µM) | 8 µg/mL | 2 | 8 µg/mL (≈ 21 µM) | > 16 µg/mL | > 16 µg/mL |
| Cc1c(CN2CCN(C)CC2)cc(-c2ccc(F)cc2)n1-c1ccccc1Cl | 4 µg/mL (≈ 10.1 µM) | 8 µg/mL | 2 | > 16 µg/mL | > 16 µg/mL | > 16 µg/mL |
| Cc1ccc(-n2c(-c3ccc(F)cc3)cc(CN3CCN(C)CC3)c2C)cc1 | 16 µg/mL (≈ 42.4 µM) | 8 µg/mL | 0.5 | 16 µg/mL (≈ 42.4 µM) | 8 µg/mL (≈ 21.2 µM) | > 16 µg/mL |
